This passage reports Activity results from ChEMBL document CHEMBL5357024, “MDM2 Antagonist Idasanutlin Reduces HDAC1/2 Abundance and Corepressor Partners but Not HDAC3” (ACS Med Chem Lett, 2024).

Common to all, as to assay type: cell-based
For assay [1], the target named is Lysine-specific histone demethylase 1A (Homo sapiens) (UniProt O60341). The assay is described as follows: Induction of LSD1 degradation in human HCT-116 cells assessed as reduction in LSD1 abundance by measuring remaining activity at 0.25 uM measured after 24 hrs by Western blot analysis (reference value: 100%). The essentials: (§1)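 HCT116 cells seeded in six-well plates for 24 h, then exposed 24 h to compound (0.01–10 μM) or DMSO in fresh medium. Lysis in Tris-HCl/NaCl/NP-40/Triton X-100 with protease inhibitor. Bradford-normalised 30 μg protein per lane. Quantitative Western blot used specific HDAC1, HDAC2, HDAC3, LSD1 or Sin3a antibodies with IRDye secondaries. Abundance compared with DMSO, n = 2 replicates.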
On the technique in general: In western blotting, separated proteins are transferred to a membrane and probed.

Assay [2] deals with T1, Paired amphipathic helix protein Sin3a (Homo sapiens) (UniProt Q96ST3).
T1 sequence (whole entry): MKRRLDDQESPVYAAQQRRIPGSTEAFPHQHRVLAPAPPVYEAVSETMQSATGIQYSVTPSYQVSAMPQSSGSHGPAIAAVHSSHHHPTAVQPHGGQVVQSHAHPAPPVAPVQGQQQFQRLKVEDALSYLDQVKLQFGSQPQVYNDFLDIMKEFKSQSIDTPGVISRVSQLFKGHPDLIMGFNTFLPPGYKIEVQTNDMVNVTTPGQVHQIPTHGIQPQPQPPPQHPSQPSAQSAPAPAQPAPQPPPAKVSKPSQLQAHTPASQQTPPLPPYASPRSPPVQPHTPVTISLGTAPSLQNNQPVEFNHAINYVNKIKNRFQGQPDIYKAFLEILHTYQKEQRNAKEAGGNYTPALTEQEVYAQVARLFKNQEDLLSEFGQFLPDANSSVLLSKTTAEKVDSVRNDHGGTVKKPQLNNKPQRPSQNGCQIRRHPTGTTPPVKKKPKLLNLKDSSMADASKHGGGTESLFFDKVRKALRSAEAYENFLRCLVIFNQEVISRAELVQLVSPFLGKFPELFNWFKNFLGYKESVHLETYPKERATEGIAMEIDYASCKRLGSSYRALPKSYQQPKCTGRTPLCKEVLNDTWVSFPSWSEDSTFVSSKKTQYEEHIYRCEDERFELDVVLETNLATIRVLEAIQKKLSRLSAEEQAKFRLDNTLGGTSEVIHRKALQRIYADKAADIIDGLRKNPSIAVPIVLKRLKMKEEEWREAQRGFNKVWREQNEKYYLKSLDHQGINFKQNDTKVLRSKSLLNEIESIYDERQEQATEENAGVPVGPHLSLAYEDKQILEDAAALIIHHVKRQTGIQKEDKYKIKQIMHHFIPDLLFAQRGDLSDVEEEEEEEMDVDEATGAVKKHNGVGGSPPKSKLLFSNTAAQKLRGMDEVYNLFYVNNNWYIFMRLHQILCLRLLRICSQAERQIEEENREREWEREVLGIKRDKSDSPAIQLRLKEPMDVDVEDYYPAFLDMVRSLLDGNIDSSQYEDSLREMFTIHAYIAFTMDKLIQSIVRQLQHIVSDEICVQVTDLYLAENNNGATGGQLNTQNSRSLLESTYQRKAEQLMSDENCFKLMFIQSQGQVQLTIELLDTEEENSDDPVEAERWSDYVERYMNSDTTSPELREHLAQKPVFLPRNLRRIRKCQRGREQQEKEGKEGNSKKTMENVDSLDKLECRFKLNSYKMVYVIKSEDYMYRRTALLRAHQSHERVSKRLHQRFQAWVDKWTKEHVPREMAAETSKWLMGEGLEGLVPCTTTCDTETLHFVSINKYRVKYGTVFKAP
The assay is described as follows: Induction of SIN3A degradation in human HCT-116 cells assessed as reduction in SIN3A abundance by measuring remaining activity at 0.05 uM measured after 24 hrs by Western blot analysis (reference value: 100%). In a few lines:
as §1

Assay [3] deals with T2, E3 ubiquitin-protein ligase Mdm2/Histone deacetylase 1 (Homo sapiens) (UniProt Q00987+Q13547). The assay is described as follows: PROTAC activity at MDM2/HDAC1 in human HCT-116 cells assessed as decrease in HDAC1 abundance by measuring remaining activity at 0.01 uM measured after 24 hrs by Western blot analysis (reference value: 100%). In a few lines: as §1
T2 sequence (Q00987 whole entry, looked up): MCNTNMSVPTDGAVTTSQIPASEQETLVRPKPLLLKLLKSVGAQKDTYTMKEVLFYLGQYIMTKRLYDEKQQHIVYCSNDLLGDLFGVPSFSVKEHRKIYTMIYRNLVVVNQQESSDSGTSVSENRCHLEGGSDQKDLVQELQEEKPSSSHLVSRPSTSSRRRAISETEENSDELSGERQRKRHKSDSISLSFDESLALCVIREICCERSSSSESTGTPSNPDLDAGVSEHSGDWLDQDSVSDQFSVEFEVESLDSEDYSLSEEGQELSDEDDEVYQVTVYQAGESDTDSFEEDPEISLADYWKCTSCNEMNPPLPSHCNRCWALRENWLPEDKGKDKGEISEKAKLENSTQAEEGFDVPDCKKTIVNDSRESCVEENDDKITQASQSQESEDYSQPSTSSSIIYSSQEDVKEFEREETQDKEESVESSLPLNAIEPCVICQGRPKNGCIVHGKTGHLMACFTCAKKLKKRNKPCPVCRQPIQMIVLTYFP
T2 sequence (Q13547 whole entry, looked up): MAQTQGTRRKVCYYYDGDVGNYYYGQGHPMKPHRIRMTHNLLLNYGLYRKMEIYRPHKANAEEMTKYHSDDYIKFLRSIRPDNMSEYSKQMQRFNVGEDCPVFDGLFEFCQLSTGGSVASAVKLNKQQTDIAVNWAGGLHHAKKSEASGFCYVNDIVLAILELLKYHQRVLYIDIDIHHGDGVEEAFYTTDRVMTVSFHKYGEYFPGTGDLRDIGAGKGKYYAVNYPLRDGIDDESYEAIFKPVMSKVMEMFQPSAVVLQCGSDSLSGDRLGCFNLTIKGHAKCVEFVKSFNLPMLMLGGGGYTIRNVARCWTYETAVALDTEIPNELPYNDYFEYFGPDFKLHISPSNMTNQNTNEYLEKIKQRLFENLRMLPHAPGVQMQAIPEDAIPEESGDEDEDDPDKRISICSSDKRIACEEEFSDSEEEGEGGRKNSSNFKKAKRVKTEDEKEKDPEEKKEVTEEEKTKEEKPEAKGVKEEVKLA
Assay [4] concerns the target T3, E3 ubiquitin-protein ligase Mdm2/Histone deacetylase 3 (Homo sapiens) (UniProt Q00987+O15379). Nature of the assay: PROTAC activity at MDM2/HDAC3 in human HCT-116 cells assessed as reduction in HDAC3 abundance by measuring remaining activity at 0.1 uM measured after 24 hrs by Western blot analysis (reference value: 100%). The essentials: (§2)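 HCT116 cells in DMEM with 10% FBS and glutamine/penicillin/streptomycin at 37 °C, 5% CO2. Seeded 4 × 10^5 cells/well, after 24 h treated 24 h with DMSO or compound in fresh medium. Lysed in Tris-HCl/NaCl/NP-40/Triton X-100 buffer with protease inhibitor, Bradford-quantified, 30 μg protein per lane. Quantitative Western blot with specific HDAC1/2/3 antibodies, IRDye secondaries, infrared imaging, versus DMSO. n = 2 replicates.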

Assay [5] deals with T3, E3 ubiquitin-protein ligase Mdm2/Histone deacetylase 3 (Homo sapiens). Nature of the assay: PROTAC activity at MDM2/HDAC3 in human HCT-116 cells assessed as reduction in HDAC3 abundance by measuring remaining activity at 2.5 uM measured after 24 hrs by Western blot analysis. The essentials: as §2
Assay [6] shares this target. Nature of the assay: PROTAC activity at MDM2/HDAC3 in human HCT-116 cells assessed as reduction in HDAC3 abundance by measuring remaining activity at 1 uM measured after 24 hrs by Western blot analysis (reference value: 100%). The essentials: as §2
Assay [7] has the same target. Nature of the assay: PROTAC activity at MDM2/HDAC3 in human HCT-116 cells assessed as reduction in HDAC3 abundance by measuring remaining activity at 10 uM measured after 24 hrs by Western blot analysis (reference value: 100%). In a few lines: as §2
The target in assay [8] is T4, E3 ubiquitin-protein ligase Mdm2/Histone deacetylase 2 (Homo sapiens) (UniProt Q00987+Q92769). Nature of the assay: PROTAC activity at MDM2/HDAC2 in human HCT-116 cells assessed as decrease in HDAC2 abundance by measuring remaining activity at 0.5 uM measured after 24 hrs by Western blot analysis (reference value: 100%). The essentials:
as §1

Assay [9] addresses T2, E3 ubiquitin-protein ligase Mdm2/Histone deacetylase 1 (Homo sapiens). Nature of the assay: PROTAC activity at MDM2/HDAC1 in human HCT-116 cells assessed as induction of HDAC1 degradation by Western blot analysis. To be noted: dose 0.01-10 µM.
Assay [10] concerns the target T4, E3 ubiquitin-protein ligase Mdm2/Histone deacetylase 2 (Homo sapiens). Nature of the assay: PROTAC activity at MDM2/HDAC2 in human HCT-116 cells assessed as decrease in HDAC2 abundance by measuring remaining activity at 0.01 uM measured after 24 hrs by Western blot analysis (reference value: 100%). The essentials:
as §1

For assay [11], the target named is T1, Paired amphipathic helix protein Sin3a (Homo sapiens). Nature of the assay: Induction of SIN3A degradation in human HCT-116 cells assessed as reduction in SIN3A abundance by measuring remaining activity at 0.01 uM measured after 24 hrs by Western blot analysis (reference value: 100%). The essentials: as §1
Assay [12] deals with T4, E3 ubiquitin-protein ligase Mdm2/Histone deacetylase 2 (Homo sapiens). Nature of the assay: PROTAC activity at MDM2/HDAC2 in human HCT-116 cells assessed as decrease in HDAC2 abundance by measuring remaining activity at 0.025 uM measured after 24 hrs by Western blot analysis (reference value: 100%). The essentials:
as §1

Structures are written as SMILES.

T3 sequence (O15379 whole entry, looked up): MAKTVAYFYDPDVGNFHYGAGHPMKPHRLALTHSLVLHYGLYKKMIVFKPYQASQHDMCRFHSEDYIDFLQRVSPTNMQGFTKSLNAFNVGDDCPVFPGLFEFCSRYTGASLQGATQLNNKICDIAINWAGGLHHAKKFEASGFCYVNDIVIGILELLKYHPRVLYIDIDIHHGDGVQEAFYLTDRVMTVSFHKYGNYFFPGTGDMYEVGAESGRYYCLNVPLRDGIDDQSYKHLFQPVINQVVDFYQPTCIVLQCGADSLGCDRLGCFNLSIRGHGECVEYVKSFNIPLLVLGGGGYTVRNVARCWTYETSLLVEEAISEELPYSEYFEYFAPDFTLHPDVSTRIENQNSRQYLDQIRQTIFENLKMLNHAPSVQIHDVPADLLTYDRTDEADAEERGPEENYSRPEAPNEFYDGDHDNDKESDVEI
T3 sequence (Q00987 whole entry, looked up): as the sequence (Q00987 whole entry, looked up) above
T4 sequence (Q00987 whole entry, looked up): as above
T4 sequence (Q92769 whole entry, looked up): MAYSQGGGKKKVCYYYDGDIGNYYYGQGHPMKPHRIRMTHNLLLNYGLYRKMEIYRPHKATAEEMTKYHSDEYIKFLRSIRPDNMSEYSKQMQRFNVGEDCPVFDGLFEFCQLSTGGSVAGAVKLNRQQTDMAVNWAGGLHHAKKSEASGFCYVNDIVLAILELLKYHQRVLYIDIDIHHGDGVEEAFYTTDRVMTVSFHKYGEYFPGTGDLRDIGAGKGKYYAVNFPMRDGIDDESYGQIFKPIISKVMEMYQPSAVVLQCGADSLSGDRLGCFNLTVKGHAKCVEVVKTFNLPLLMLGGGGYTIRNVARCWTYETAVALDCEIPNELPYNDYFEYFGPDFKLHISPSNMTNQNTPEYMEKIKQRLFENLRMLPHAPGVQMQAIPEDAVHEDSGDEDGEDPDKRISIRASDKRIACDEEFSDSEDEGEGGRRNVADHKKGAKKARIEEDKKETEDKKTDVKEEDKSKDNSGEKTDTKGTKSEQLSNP

As to `COc1cc(C(=O)NCCOCCOCCOCCOCCC(=O)Nc2ccc(C(=O)Nc3ccccc3N)cc2)ccc1NC(=O)[C@@H]1N[C@@H](CC(C)(C)C)[C@](C#N)(c2ccc(Cl)cc2F)[C@H]1c1cccc(Cl)c1F`, the Activity in assay [1] was 95%; in assay [2] it was 103%; in [3], 108%; in assay [4], 103%; in assay [5], 112%; in assay [6], 104%. In addition, the Activity is 91% in assay [7]; 89% in assay [8]; “Dose-Dependent Effect” in assay [9]; 97% in assay [10]; 104% in [11]; 96% in assay [12].
